# Measured values from article PMC6424611 (Journal of molecular biology, 2019).
# pKd: −log10 of the molar value. Where no end group is shown, it is not given here. [ ]: non-standard residue; d: D form. The star is where a group is joined. Biotin = O=C1N[C@H]2[C@H](CS[C@H]2CCCCC(=O)*)N1; TTDS = NCCCOCCOCCOCCCNC(=O)CCC(=O)*; pS = N[C@@H](COP(=O)(O)O)C(=O)O
# What was measured:
# GORASP1 PDZ = assay: holdup assay; assay type: binding, human; settings: ~4 μM PDZ
# In short: (§1)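 Automated holdup against N-terminally biotinylated (TTDS linker) RSK1 725–735 peptides, unphosphorylated and phosphorylated, in triplicate. PDZome v2 clones were codon-optimized and expressed in E. coli, with soluble lysate adjusted to ~4 μM. BI is the PDZ fraction depleted from the fluid phase.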
# ARHGEF12 PDZ = target: T1, ARHGEF12 PDZ (Homo sapiens, UniProt Q9NZN5); assay: holdup assay; assay type: binding; settings: ~4 μM PDZ
# T1 sequence (Q9NZN5 72-151 limits assumed): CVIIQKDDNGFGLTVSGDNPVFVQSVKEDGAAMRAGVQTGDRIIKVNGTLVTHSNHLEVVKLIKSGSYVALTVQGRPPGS
# In short: as §1
# PPP1R9A PDZ = assay: holdup assay; assay type: binding, human; settings: ~4 μM PDZ
# In short: as §1
# SNTB1 PDZ = target: T2, SNTB1 PDZ (Homo sapiens, UniProt Q13884); assay: holdup assay; assay type: binding; settings: ~4 μM PDZ
# T2 sequence (Q13884 112-195 limits assumed): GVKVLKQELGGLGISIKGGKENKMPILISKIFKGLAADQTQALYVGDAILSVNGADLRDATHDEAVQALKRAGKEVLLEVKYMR
# In short: as §1
# MAGI1-2 PDZ = MAGI1-2 PDZ (Homo sapiens, UniProt Q96QZ7); assay: holdup assay; assay type: binding
# MAGI1-2 PDZ, sequence (Q96QZ7 472-554 limits assumed): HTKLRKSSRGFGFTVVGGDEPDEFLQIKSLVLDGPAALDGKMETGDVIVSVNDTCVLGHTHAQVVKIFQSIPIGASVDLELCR
# In short: as §1
# PDZRN3-1 PDZ = target: T3, PDZRN3-1 PDZ (Homo sapiens, UniProt Q9UPQ7); assay: holdup assay; assay type: binding; settings: ~4 μM PDZ
# T3 sequence (Q9UPQ7 249-339 limits assumed): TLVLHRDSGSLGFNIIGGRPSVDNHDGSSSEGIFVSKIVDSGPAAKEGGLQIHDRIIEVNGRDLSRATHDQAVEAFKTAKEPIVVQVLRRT
# In short: as §1
# SYNJ2BP PDZ = target: T4, SYNJ2BP PDZ (Homo sapiens, UniProt P57105); assay: holdup assay; assay type: binding; settings: fraction of PDZ depleted; ~4 μM PDZ; biotinylated RSK1_725–735; triplicates
# T4 sequence (P57105 13-100 limits assumed): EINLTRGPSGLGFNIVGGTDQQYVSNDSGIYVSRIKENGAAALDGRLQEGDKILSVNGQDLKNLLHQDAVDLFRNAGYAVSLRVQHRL
# In short: as §1
# GRASP PDZ = assay: holdup assay; assay type: binding, human; settings: ~4 μM PDZ
# In short: as §1
# MAST2 PDZ = target: T5, MAST2 PDZ (Homo sapiens, UniProt Q6P0Q8); assay: holdup assay; assay type: binding; settings: ~4 μM PDZ
# T5 sequence (Q6P0Q8 1104-1192 limits assumed): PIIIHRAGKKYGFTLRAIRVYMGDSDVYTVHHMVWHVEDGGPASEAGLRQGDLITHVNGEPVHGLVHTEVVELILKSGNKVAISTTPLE
# In short: as §1
# MAGI3-2 PDZ = assay: holdup assay; assay type: binding, human; settings: fraction of PDZ depleted; ~4 μM PDZ; biotinylated RSK1_725–735; triplicates
# In short: (§2)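 Automated holdup in triplicate measured biotinylated (N-terminal TTDS linker) RSK1 725–735 peptides, unphosphorylated or phosphorylated, against E. coli-expressed PDZome v2 domains. Soluble lysate was adjusted to ~4 μM, giving 255 domains for the unphosphorylated and 252 for the phosphorylated peptide. Binding intensity (BI) is the fraction of PDZ depleted from the fluid phase. BI 0.2 was the high-confidence threshold.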
# HTRA1 PDZ = HTRA1 PDZ (Homo sapiens, UniProt Q92743); assay: holdup assay; assay type: binding; settings: ~4 μM PDZ
# HTRA1 PDZ, sequence (Q92743 365-467 limits assumed): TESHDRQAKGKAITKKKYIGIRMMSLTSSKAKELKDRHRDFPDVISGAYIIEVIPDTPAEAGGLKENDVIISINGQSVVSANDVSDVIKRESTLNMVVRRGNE
# In short: as §1
# LAP2 PDZ = assay: holdup assay; assay type: binding, human; settings: fraction of PDZ depleted; ~4 μM PDZ; biotinylated RSK1_725–735; triplicates
# In short: as §1
# SCRIB-3 PDZ = assay: holdup assay, updated analysis; assay type: binding, human; settings: weak partner; automated computational protocol
# In short: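 The same triplicate holdup datasets (biotinylated RSK1 725–735, unphosphorylated and phosphorylated, vs ~4 μM PDZome lysates) were re-analysed with an updated automated computational protocol. This gave alternative BI values, reported as supplemental values alongside the conventional analysis.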
# NHERF2-2 PDZ = assay: holdup assay; assay type: binding, human; settings: ~4 μM PDZ
# In short: as §1
# SNTA1 PDZ = target: T6, SNTA1 PDZ (Homo sapiens, UniProt Q13424); assay: holdup assay; assay type: binding; settings: ~4 μM PDZ
# T6 sequence (Q13424 87-170 limits assumed): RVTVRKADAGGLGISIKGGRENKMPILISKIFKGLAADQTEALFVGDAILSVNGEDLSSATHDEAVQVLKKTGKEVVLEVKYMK
# In short: as §1
# GOPC PDZ = GOPC PDZ (Homo sapiens, UniProt Q9HD26); assay: holdup assay; assay type: binding; settings: fraction of PDZ depleted; ~4 μM PDZ; biotinylated RSK1_725–735; triplicates
# SHROOM2 PDZ = assay: holdup assay; assay type: binding, human; settings: ~4 μM PDZ
# In short: as §1
# DFNB31-3 PDZ = assay: holdup assay; assay type: binding, human; settings: ~4 μM PDZ
# In short: as §1
# LIMK2 PDZ = assay: holdup assay; assay type: binding, human; settings: ~4 μM PDZ
# In short: as §1
# MAGI2-2 PDZ = MAGI2-2 PDZ (Homo sapiens, UniProt Q86UL8); assay: holdup assay; assay type: binding; settings: ~4 μM PDZ
# MAGI2-2 PDZ, sequence (Q86UL8 426-510 limits assumed): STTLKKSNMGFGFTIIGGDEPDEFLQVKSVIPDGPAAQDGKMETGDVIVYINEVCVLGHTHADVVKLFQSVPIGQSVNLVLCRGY
# In short: as §1
# PDZRN4-1 PDZ = target: T7, PDZRN4-1 PDZ (Homo sapiens, UniProt Q6ZMN7); assay: holdup assay; assay type: binding; settings: fraction of PDZ depleted; ~4 μM PDZ; biotinylated RSK1_725–735; triplicates
# T7 sequence (Q6ZMN7 224-314 limits assumed): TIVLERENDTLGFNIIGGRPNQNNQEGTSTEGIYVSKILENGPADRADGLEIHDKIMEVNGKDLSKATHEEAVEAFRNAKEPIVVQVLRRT
# In short: as §2
# GORASP2 PDZ = assay: holdup assay; assay type: binding, human; settings: ~4 μM PDZ
# In short: as §1
# DLG4-2 PDZ = assay: holdup assay; assay type: binding, human; settings: fraction of PDZ depleted; ~4 μM PDZ; biotinylated RSK1_725–735; triplicates
# LNX1 −3 PDZ = assay: holdup assay; assay type: binding, human; settings: ~4 μM PDZ
# In short: as §1
# SNTG2 PDZ = target: T8, SNTG2 PDZ (Homo sapiens, UniProt Q9NY99); assay: holdup assay; assay type: binding; settings: fraction of PDZ depleted; ~4 μM PDZ; biotinylated RSK1_725–735; triplicates
# T8 sequence (Q9NY99 73-156 limits assumed): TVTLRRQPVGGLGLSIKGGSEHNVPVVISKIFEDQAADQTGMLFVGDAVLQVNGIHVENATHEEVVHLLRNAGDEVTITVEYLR
# In short: as §1
# GRID2IP-1 PDZ = assay: holdup assay; assay type: binding, human; settings: ~4 μM PDZ
# In short: as §1
# [1] = fraction of PDZ depleted, biotinylated RSK1_725–735, triplicates
# [2] = read-out: KD, estimated, from BI, estimated 17 μM peptide
substance,measurement,setting,value
phosphorylated RSK1 peptide: RSK1 C-terminal PBM peptide phosphorylated at position −3; same constructs as the unphosphorylated ({Biotin-TTDS}-RRVRKLP[pS]TTL),binding intensity (BI),GORASP1 PDZ; [1],0.23 ± 0.03
same,pKd,GORASP1 PDZ; [2],4.27
same,binding intensity (BI),ARHGEF12 PDZ; [1],0.05 ± 0.05
same,pKd,ARHGEF12 PDZ; [2],< 4.00
same,binding intensity (BI),PPP1R9A PDZ; [1],0.33 ± 0.02
same,pKd,PPP1R9A PDZ; [2],4.50
same,binding intensity (BI),SNTB1 PDZ; [1],0.45 ± 0.08
same,pKd,SNTB1 PDZ; [2],4.73
same,binding intensity (BI),"MAGI1-2 PDZ; fraction of PDZ depleted, ~4 μM PDZ, biotinylated RSK1_725–735, triplicates",0.15 ± 0.02
same,down regulation of interaction by phosphorylation,"MAGI1-2 PDZ; holdup, phosphorylated vs unphosphorylated",a factor of five
same,pKd,"MAGI1-2 PDZ; read-out: KD, estimated, from BI, estimated 17 μM peptide, ~4 μM PDZ",4.03
same,binding intensity (BI),PDZRN3-1 PDZ; [1],0.45 ± 0.01
same,pKd,PDZRN3-1 PDZ; [2],4.73
same,binding intensity (BI),SYNJ2BP PDZ,0.54 ± 0.03
same,binding intensity (BI),GRASP PDZ; [1],0.04 ± 0.01
same,pKd,GRASP PDZ; [2],< 4.00
same,binding intensity (BI),MAST2 PDZ; [1],0.23 ± 0.03
same,pKd,MAST2 PDZ; [2],4.27
same,binding intensity (BI),MAGI3-2 PDZ,0.28 ± 0.06
same,binding intensity (BI),HTRA1 PDZ; [1],0.36 ± 0.01
same,pKd,HTRA1 PDZ; [2],4.56
same,binding intensity (BI),LAP2 PDZ,0.28 ± 0.01
same,interaction partner by updated analysis,SCRIB-3 PDZ,new partners
same,binding intensity (BI),NHERF2-2 PDZ; [1],0.07 ± 0.05
same,pKd,NHERF2-2 PDZ; [2],< 4.00
same,binding intensity (BI),SNTA1 PDZ; [1],0.53 ± 0.01
same,pKd,SNTA1 PDZ; [2],4.88
same,binding intensity (BI),GOPC PDZ,0.25 ± 0.10
same,binding intensity (BI),SHROOM2 PDZ; [1],0.21 ± 0.01
same,pKd,SHROOM2 PDZ; [2],4.22
same,binding intensity (BI),DFNB31-3 PDZ; [1],−0.01 ± 0.02
same,pKd,DFNB31-3 PDZ; [2],< 4.00
same,binding intensity (BI),LIMK2 PDZ; [1],0.22 ± 0.07
same,pKd,LIMK2 PDZ; [2],4.24
same,binding intensity (BI),MAGI2-2 PDZ; [1],0.23 ± 0.03
same,pKd,MAGI2-2 PDZ; [2],4.27
same,binding intensity (BI),PDZRN4-1 PDZ,0.54 ± 0.03
same,binding intensity (BI),GORASP2 PDZ; [1],0.19 ± 0.01
same,pKd,GORASP2 PDZ; [2],4.16
same,binding intensity (BI),DLG4-2 PDZ,0.25 ± 0.02
same,binding intensity (BI),LNX1 −3 PDZ; [1],0.24 ± 0.07
same,pKd,LNX1 −3 PDZ; [2],4.29
same,binding intensity (BI),SNTG2 PDZ,0.52 ± 0.05
same,binding intensity (BI),GRID2IP-1 PDZ; [1],0.24 ± 0.01
same,pKd,GRID2IP-1 PDZ; [2],4.29
